From ChEMBL document CHEMBL5357066, “Development of Novel Membrane Disrupting Lipoguanidine Compounds Sensitizing Gram-Negative Bacteria to Antibiotics” (ACS Med Chem Lett, 2024)
Values after ≈ are worked out from the molar mass of the structure shown.

What was measured:
[1] = test system: Enterococcus faecium; experiment: Antibacterial activity against vancomycin resistant Enterococcus faecium NCTC 12204 assessed as bacterial growth inhibition incubated for overnight by microbroth dilution method; format: functional
Summary of the method: (§1)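 Microbroth dilution in Tryptic Soy Broth. DMSO stocks were diluted in TSB as 2-fold series. Overnight TSB cultures were back-diluted to OD 0.01 and mixed 1:1 with compound. Incubation was overnight at 37 °C. MIC is the lowest concentration with no visible growth (<0.1 OD600). DMSO at equivalent concentrations was checked.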

[2] = test system: Pseudomonas aeruginosa; experiment: Synergistic antibacterial activity against Pseudomonas aeruginosa NCTC 13437 assessed as bacterial growth inhibition incubated for overnight in presence of PBMN by microbroth dilution method relative to control; format: functional
Summary of the method: (§2)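 Adapted broth microdilution in TSB. The test compound was in a 2-fold dilution series, with PMBN added at a fixed 30 µg/mL. Bacteria at OD 0.02 were added, and plates were incubated overnight at 37 °C. Growth/no growth was read as for the MIC (<0.1 OD600).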

[3] = test system: Pseudomonas aeruginosa; experiment: Synergistic antibacterial activity against Pseudomonas aeruginosa PAO1 assessed as fold change in rifampicin MIC at <=0.25 times MIC incubated for overnight by microbroth dilution checkerboard assay relative to rifampicin alone; format: functional
Summary of the method: (§3)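 Checkerboard microdilution in Tryptic Soy Broth, run like the MIC assay. Overnight TSB cultures were back-diluted to OD 0.01 and added 1:1 to the combined two-fold series of both agents, then incubated overnight at 37 °C. Growth/no-growth was called at <0.1 OD600. MICs alone were read on the same plates. FIC index came from the most synergistic well; three independent repeats, mean ± SD.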

[4] = test system: Pseudomonas aeruginosa; experiment: Synergistic antibacterial activity against Pseudomonas aeruginosa PAO1 assessed as bacterial growth inhibition incubated for overnight in presence of […] by microbroth dilution method relative to control; format: functional
Summary of the method: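 Fixed-concentration combination MIC in TSB. The first agent was set in a two-fold dilution series (100 µL/well), then 50 µL/well of the second agent at a fixed concentration was added; PMBN was fixed at 30 µg/mL. Bacteria at OD 0.02 (50 µL) went into 150 µL of compounds, overnight at 37 °C. MIC was the lowest concentration without visible growth (<0.1 OD600).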

[5] = test system: Klebsiella pneumoniae; experiment: Antibacterial activity against ESBL Klebsiella pneumoniae NCTC 13368 assessed as bacterial growth inhibition incubated for overnight by microbroth dilution method
[6] = test system: Escherichia coli; experiment: Synergistic antibacterial activity against Escherichia coli NCTC 12923 assessed as fold change in rifampicin MIC at <=0.25 times MIC incubated for overnight by microbroth dilution checkerboard assay relative to rifampicin alone; format: functional
Summary of the method: (§4)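 Checkerboard microdilution under MIC conditions (TSB, overnight, 37 °C). Two-fold series of each agent were combined on one plate before bacteria were added, and single-agent MICs were measured on the same plate. FIC = sum of combination MIC/alone MIC for each agent, taken from the most synergistic well. Three independent repeats, mean ± SD. ≤0.5 was taken as strong synergy and 0.5–<1 as weak.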

[7] = test system: Pseudomonas aeruginosa; experiment: Antibacterial activity against Pseudomonas aeruginosa NCTC 13437 assessed as bacterial growth inhibition incubated for overnight by microbroth dilution method; format: functional
Summary of the method: (§5)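 Broth microdilution in Tryptic Soy Broth. DMSO stocks were diluted in TSB as 2-fold series. Overnight TSB cultures were back-diluted to OD 0.01 and mixed 1:1 with compound. Incubation was overnight at 37 °C. MIC was the lowest concentration without visible growth (<0.1 OD600). DMSO vehicle was checked at equivalent concentrations.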

[8] = test system: Klebsiella pneumoniae; experiment: Synergistic antibacterial activity against Klebsiella pneumoniae NCTC 13368 assessed as rifampicin MIC at <=0.25 times MIC incubated for overnight by microbroth dilution checkerboard assay; format: functional; summary of the method: as §4
[9] = test system: Escherichia coli; experiment: Synergistic antibacterial activity against Escherichia coli NCTC 12923 assessed as bacterial growth inhibition incubated for overnight in presence of PBMN by microbroth dilution method relative to control; format: functional; summary of the method: as §2
[10] = test system: Acinetobacter baumannii; experiment: Synergistic antibacterial activity against Acinetobacter baumannii AYE assessed as bacterial growth inhibition incubated for overnight in presence of PBMN by microbroth dilution method relative to control; format: functional; summary of the method: as §2
[11] = test system: Enterococcus faecalis; experiment: Antibacterial activity against vancomycin sensitive Enterococcus faecalis NCTC 775 assessed as bacterial growth inhibition incubated for overnight by microbroth dilution method
[12] = test system: Escherichia coli; experiment: Antibacterial activity against Escherichia coli NCTC 12923 assessed as bacterial growth inhibition incubated for overnight by microbroth dilution method; format: functional; summary of the method: as §5
[13] = test system: Klebsiella pneumoniae; experiment: Synergistic antibacterial activity against […] Klebsiella pneumoniae M6 assessed as rifampicin MIC at <=0.25 times MIC incubated for overnight by microbroth dilution checkerboard assay; format: functional
Summary of the method: (§6)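 Checkerboard run under the MIC conditions (TSB, overnight, 37 °C). Antibiotic and lipoguanidine 2-fold series were combined on one plate before bacteria were added. Growth/no-growth was scored as for the MIC (<0.1 OD600). Single-agent MICs were measured on the same plates. Three independent repeats were done.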

[14] = test system: Pseudomonas aeruginosa; experiment: Synergistic antibacterial activity against Pseudomonas aeruginosa NCTC 13437 assessed as rifampicin MIC at <=0.25 times MIC incubated for overnight by microbroth dilution checkerboard assay; format: functional; summary of the method: as §3
[15] = test system: Klebsiella pneumoniae; experiment: Synergistic antibacterial activity against Klebsiella pneumoniae NCTC 13368 assessed as bacterial growth inhibition incubated for overnight in presence of PBMN by microbroth dilution method relative to control; format: functional; summary of the method: as §2
[16] = test system: Staphylococcus aureus; experiment: Antibacterial activity against methicillin sensitive Staphylococcus aureus ATCC 9144 assessed as bacterial growth inhibition incubated for overnight by microbroth dilution method; format: functional; summary of the method: as §1
[17] = test system: Pseudomonas aeruginosa; experiment: Synergistic antibacterial activity against Pseudomonas aeruginosa NCTC 13437 assessed as fold change in rifampicin MIC at <=0.25 times MIC incubated for overnight by microbroth dilution checkerboard assay relative to rifampicin alone; format: functional; summary of the method: as §3
[18] = test system: Staphylococcus aureus; experiment: Antibacterial activity against methicillin sensitive Staphylococcus aureus 1199B assessed as bacterial growth inhibition incubated for overnight by microbroth dilution method; format: functional; summary of the method: as §1
[19] = test system: Pseudomonas aeruginosa; experiment: Antibacterial activity against Pseudomonas aeruginosa PAO1 assessed as bacterial growth inhibition incubated for overnight by microbroth dilution method; format: functional; summary of the method: as §5
[20] = test system: Acinetobacter baumannii; experiment: Antibacterial activity against Acinetobacter baumannii AYE assessed as bacterial growth inhibition incubated for overnight by microbroth dilution method; format: functional; summary of the method: as §5
[21] = test system: Enterococcus faecalis; experiment: Antibacterial activity against vancomycin resistant Enterococcus faecalis NCTC 12201 assessed as bacterial growth inhibition incubated for overnight by microbroth dilution method; format: functional; summary of the method: as §1
[22] = test system: Staphylococcus aureus; experiment: Antibacterial activity against methicillin resistant Staphylococcus aureus USA 300 assessed as bacterial growth inhibition incubated for overnight by microbroth dilution method; format: functional; summary of the method: as §1
[23] = test system: Acinetobacter baumannii; experiment: Synergistic antibacterial activity against Acinetobacter baumannii ATCC 17978 assessed as bacterial growth inhibition incubated for overnight in presence of PBMN by microbroth dilution method relative to control; format: functional; summary of the method: as §2
[24] = test system: Klebsiella pneumoniae; experiment: Synergistic antibacterial activity against Klebsiella pneumoniae NCTC 13368 assessed as fold change in rifampicin MIC at <=0.25 times MIC incubated for overnight by microbroth dilution checkerboard assay relative to rifampicin alone; format: functional; summary of the method: as §6
[25] = test system: Acinetobacter baumannii; experiment: Synergistic antibacterial activity against Acinetobacter baumannii AYE assessed as fold change in rifampicin MIC at <=0.25 times MIC incubated for overnight by microbroth dilution checkerboard assay relative to rifampicin alone; format: functional; summary of the method: as §4
[26] = test system: Klebsiella pneumoniae; experiment: Antibacterial activity against Klebsiella pneumoniae M6 assessed as bacterial growth inhibition incubated for overnight by microbroth dilution method
[27] = test system: Acinetobacter baumannii; experiment: Synergistic antibacterial activity against Acinetobacter baumannii ATCC 17978 assessed as fold change in rifampicin MIC at <=0.25 times MIC incubated for overnight by microbroth dilution checkerboard assay relative to rifampicin alone; format: functional; summary of the method: as §4
[28] = test system: Escherichia coli; experiment: Synergistic antibacterial activity against Escherichia coli NCTC 12923 assessed as rifampicin MIC at <=0.25 times MIC incubated for overnight by microbroth dilution checkerboard assay; format: functional; summary of the method: as §4
[29] = test system: Staphylococcus aureus; experiment: Antibacterial activity against methicillin resistant Staphylococcus aureus NCTC 13616 assessed as bacterial growth inhibition incubated for overnight by microbroth dilution method; format: functional; summary of the method: as §1
[30] = test system: Pseudomonas aeruginosa; experiment: Synergistic antibacterial activity against Pseudomonas aeruginosa PAO1 assessed as rifampicin MIC at <=0.25 times MIC incubated for overnight by microbroth dilution checkerboard assay; format: functional; summary of the method: as §3
[31] = test system: Klebsiella pneumoniae; experiment: Synergistic antibacterial activity against Klebsiella pneumoniae M6 assessed as bacterial growth inhibition incubated for overnight in presence of PBMN by microbroth dilution method relative to control; format: functional; summary of the method: as §2
[32] = test system: Acinetobacter baumannii; experiment: Synergistic antibacterial activity against Acinetobacter baumannii ATCC 17978 assessed as rifampicin MIC at <=0.25 times MIC incubated for overnight by microbroth dilution checkerboard assay; format: functional; summary of the method: as §4
[33] = test system: Acinetobacter baumannii; experiment: Synergistic antibacterial activity against Acinetobacter baumannii AYE assessed as rifampicin MIC at <=0.25 times MIC incubated for overnight by microbroth dilution checkerboard assay; format: functional; summary of the method: as §4
[34] = test system: Acinetobacter baumannii; experiment: Antibacterial activity against Acinetobacter baumannii ATCC 17978 assessed as bacterial growth inhibition incubated for overnight by microbroth dilution method; format: functional; summary of the method: as §5

CCCCCCCCCCCCCCCCCCNC(=N)NCCCCN was tested, and the MIC [1] was 2 µg/mL (≈ 5.23 µM), the “inhibition (INH)” value [2] was less than 20% and the “fold change (FC)” value [3] was 0. The “inhibition (INH)” value [4] was less than 20%, the MIC [5] was greater than 128 µg/mL and the “fold change (FC)” value [6] was 0. The MIC [7] was greater than 128 µg/mL, the MIC [8] was 16 µg/mL and the “inhibition (INH)” value [9] was less than 20%. For the same compound, the “inhibition (INH)” value [10] was less than 20%, the MIC [11] was 2 µg/mL (≈ 5.23 µM) and the MIC [12] was greater than 128 µg/mL. For the same compound, the MIC [13] was 16 µg/mL, the MIC [14] was 32 µg/mL and the “inhibition (INH)” value [15] was less than 20%. The MIC [16] was 8 µg/mL (≈ 20.9 µM), the “fold change (FC)” value [17] was 0 and the MIC [18] was 4 µg/mL (≈ 10.5 µM). For the same compound, the MIC [19] was greater than 128 µg/mL, the MIC [20] was 128 µg/mL (≈ 334 µM) and the MIC [21] was 2 µg/mL (≈ 5.23 µM). The MIC [22] was 2 µg/mL (≈ 5.23 µM), the “inhibition (INH)” value [23] was less than 20% and the “fold change (FC)” value [24] was 0. For the same compound, the “fold change (FC)” value [25] was “>=4”, the MIC [26] was greater than 128 µg/mL and the “fold change (FC)” value [27] was “>=4”. For the same compound, the MIC [28] was 4 µg/mL, the MIC [29] was 4 µg/mL (≈ 10.5 µM) and the MIC [30] was 16 µg/mL. For the same compound, the “inhibition (INH)” value [31] was less than 20%, the MIC [32] was no more than 0.125 µg/mL and the MIC [33] was 2 µg/mL. The MIC [34] was 16 µg/mL (≈ 41.8 µM).
